Reference: ChEMBL document CHEMBL3808312, “Bioactive Constituents of Glycyrrhiza uralensis (Licorice): Discovery of the Effective Components of a Traditional Herbal Medicine” (J Nat Prod, 2016)
Active and inactive are the calls of the source. The rule behind the calls is not given here. Peptide text beside a SMILES is read from it. * marks the point of attachment. Cbz = O=C(OCc1ccccc1)*

What was measured:
[1] = target: T1, Tyrosine-protein phosphatase non-receptor type 1 (Homo sapiens) (UniProt P18031); assay: Inhibition of recombinant human PTP1B assessed as hydrolysis of p-nitrophenyl phosphate at 25 uM after 30 mins relative to control
T1 sequence (whole entry): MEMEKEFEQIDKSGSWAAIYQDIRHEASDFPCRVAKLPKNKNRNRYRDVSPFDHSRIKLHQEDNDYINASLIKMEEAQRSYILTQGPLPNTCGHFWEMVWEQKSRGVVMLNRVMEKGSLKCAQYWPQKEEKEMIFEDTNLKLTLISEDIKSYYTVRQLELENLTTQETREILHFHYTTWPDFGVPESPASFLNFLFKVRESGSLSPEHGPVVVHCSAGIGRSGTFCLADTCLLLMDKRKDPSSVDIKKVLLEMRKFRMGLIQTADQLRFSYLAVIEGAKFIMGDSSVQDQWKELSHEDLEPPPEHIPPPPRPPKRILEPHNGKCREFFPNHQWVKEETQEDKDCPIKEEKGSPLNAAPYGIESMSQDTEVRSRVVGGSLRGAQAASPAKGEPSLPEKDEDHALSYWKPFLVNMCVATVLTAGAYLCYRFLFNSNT

[2] = target: T2, Nuclear factor erythroid 2-related factor 2 (Homo sapiens) (UniProt Q16236); assay: Activation of NRF2 transcription in human HepG2C8 cells at 10 uM after 6 hrs by luciferase reporter gene assay relative to control; type: cell-based
T2 sequence (whole entry): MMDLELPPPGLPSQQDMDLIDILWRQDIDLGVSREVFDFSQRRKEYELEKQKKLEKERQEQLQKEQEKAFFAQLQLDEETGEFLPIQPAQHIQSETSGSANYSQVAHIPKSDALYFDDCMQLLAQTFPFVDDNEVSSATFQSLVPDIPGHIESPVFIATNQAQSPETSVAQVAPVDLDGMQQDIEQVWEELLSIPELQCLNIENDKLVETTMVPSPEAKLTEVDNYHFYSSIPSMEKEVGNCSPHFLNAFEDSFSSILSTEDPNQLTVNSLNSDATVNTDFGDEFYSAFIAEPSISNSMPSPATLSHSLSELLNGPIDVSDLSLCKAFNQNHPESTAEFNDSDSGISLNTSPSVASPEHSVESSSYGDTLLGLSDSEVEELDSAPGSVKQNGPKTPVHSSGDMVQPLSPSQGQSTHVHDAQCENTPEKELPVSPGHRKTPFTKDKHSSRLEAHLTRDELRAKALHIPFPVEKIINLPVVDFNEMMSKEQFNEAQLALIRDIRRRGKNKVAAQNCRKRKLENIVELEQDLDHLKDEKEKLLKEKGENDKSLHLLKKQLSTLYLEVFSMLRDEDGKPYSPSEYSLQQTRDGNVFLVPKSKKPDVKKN
Procedure, shortened: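 Luciferase reporter in HepG2C8 cells, which are HepG2 stably transfected with an Nrf2 luciferase reporter and grown in MEM. Screened at 10 μM, with dose-response over 2.5−40 μM. Activity expressed as fold of control. tBHQ positive control.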

Influenza A virus [3] = assay: Antiviral activity against Influenza A virus A/WSN/33(H1N1) infected in MDCK cells at 100 uM preincubated with virus for 15 mins followed by cells addition measured at 36 hrs post infection; type: functional, A/WSN/1933(H1N1)
Procedure, shortened: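 MDCK canine kidney cells grown in DMEM and infected with influenza A/WSN/33 (H1N1). Compounds screened at 100 μM. Oseltamivir phosphate served as the positive control.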

RAW264.7 [4] = assay: Antiinflammatory activity in mouse RAW264.7 cells assessed as inhibition of LPS-induced nitric oxide production at 10 uM after 24 hrs by Griess assay; type: functional
Procedure, shortened: (§1)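 RAW264.7 cells plated at 1.2 × 10^5/well in RPMI1640 and co-treated with compound and 1 μg/mL LPS for 24 h. Nitrite in medium read with Griess reagent (sulfanilamide/naphthylethylenediamine, phosphoric acid) after 15 min at 37 °C, absorbance 540 nm. […] Curcumin positive control.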

SW480 [5] = assay: Inhibition of NFkappaB transcription in human SW480 cells at 10 uM by luciferase reporter gene assay; type: cell-based
Procedure, shortened: (§2)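 SW480 cells (RPMI1640) stably transfected with an NF-κB luciferase reporter. […] MG132 positive control.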

[6] = (§3) Inhibition of NFkappaB transcription in human SW480 cells at by luciferase reporter gene assay; type: cell-based; procedure, shortened: as §2
SW480 [7] = assay: as §3; type: cell-based; procedure, shortened: as §2
Influenza A virus [8] = assay: Antiviral activity against Influenza A virus A/WSN/33(H1N1) infected in dog MDCK cells preincubated with virus for 15 mins followed by cells addition measured at 36 hrs post infection; type: functional, organism-based; conditions: A/WSN/1933(H1N1)
RAW264.7 [9] = assay: Antiinflammatory activity in mouse RAW264.7 cells assessed as inhibition of LPS-induced nitric oxide production after 24 hrs by Griess assay; type: functional, cell-based; conditions: RAW264.7, 24 h; procedure, shortened: as §1

SMILES | inhibition [1] | fold change (FC) [2] | Activity (Influenza A virus [3]) [%] | also measured
CC(C)=CCc1cc2c(=O)cc(-c3ccc(O)cc3)oc2cc1O | Active | – | – | –
CC(C)=CCc1cc(-c2oc3cc(O)cc(O)c3c(=O)c2O)ccc1O | 98% | – | – | –
COc1cc2c(c3oc(=O)c4c5ccc(O)cc5oc4c13)C(C)(C)C(C)O2 (stereo not given) | – | 0.88 | – | –
C[C@@H]1O[C@@H](c2c(O)c([C@@H]3O[C@H](COC(=O)CC(C)(O)CC(=O)O)[C@@H](O)[C@H](O)[C@H]3O)c3oc(-c4ccc(O)cc4)cc(=O)c3c2O)[C@H](O)[C@H](O)[C@H]1O (stereo not given in full) | – | 1.5 | – | –
COc1cc2oc(-c3ccc(O)cc3O)cc2c(OC)c1CC=C(C)C | > 90% | – | >30 | inhibition (RAW264.7 [4]): inactive
COc1c(CC=C(C)C)c(O)cc2oc(=O)c3c4ccc(O)cc4oc3c12 | – | 0.88 | – | –
COc1c2c(cc3oc(=O)c(-c4ccc(O)cc4O)cc13)OC(C)(C)CC2 | – | 3.49 | – | –
CC(C)=CCc1c(O)cc2oc(-c3ccc(O)cc3)c(O)c(=O)c2c1O | 51% | – | – | –
CC(C)C[C@@H](C=O)NC(=O)[C@H](CC(C)C)NC(=O)[C@H](CC(C)C)NC(=O)OCc1ccccc1 [MG-132] (Cbz-Leu-Leu-Leu-aldehyde) | – | – | – | inhibition (SW480 [5]): 23%; IC50 [6]: 29.5 µM; inhibition (SW480 [7]): Dose-dependent effect
CC(C)=CCc1c(O)c(CC=C(C)C)c2occ(-c3ccc(O)cc3)c(=O)c2c1O | > 95% | – | >30 | –
CC(C)=CCc1c(O)ccc(-c2coc3c(CC=C(C)C)c(O)cc(O)c3c2=O)c1O | > 95% | – | >30 | –
CC1(C)C=Cc2c(ccc3c2OC[C@@H](c2ccc(O)cc2O)C3)O1 [GLABRIDIN] | – | – | – | inhibition (SW480 [5]): > 30%; IC50 [6]: 21.4 µM; inhibition (SW480 [7]): Dose-dependent effect
COc1c2c(cc3oc(=O)c4c5ccc(O)cc5oc4c13)OC(C)(C)CC2 | – | 3.32 | – | –
CC1(C)[C@@H](O[C@@H]2O[C@H](C(=O)O)[C@@H](O)[C@H](O)[C@H]2O[C@@H]2OC[C@H](O)[C@H](O)[C@H]2O)CC[C@]2(C)[C@H]3C(=O)C=C4[C@H]5C[C@@](C)(C(=O)O)CC[C@]5(C)CC[C@@]4(C)[C@]3(C)CC[C@@H]12 | – | – | 47 | IC50 (Influenza A virus [8]): 39.6 µM
COc1c(CC=C(C)C)c(O)cc2oc(-c3ccc(O)cc3O)cc12 [LICOCOUMARONE] | > 90% | – | >30 | IC50 (RAW264.7 [9]): 8.5 µM; inhibition (SW480 [5]): > 30%; IC50 [6]: 5.1 µM; inhibition (SW480 [7]): Dose-dependent effect
COc1cc2oc(=O)c(-c3ccc(O)cc3O)cc2c(OC)c1CC=C(C)C | – | 0.88 | – | –
COc1cc2c(c(OC)c1CC=C(C)C)C1c3ccc(O)cc3OC1(O)CO2 (stereo not given) | – | – | – | inhibition (SW480 [5]): > 30%; IC50 [6]: 24.6 µM; inhibition (SW480 [7]): Dose-dependent effect
CC(=O)O[C@@H]1C[C@](C)(C=O)C[C@@H]2C3=CC(=O)[C@@H]4[C@@]5(C)CC[C@H](O[C@@H]6O[C@H](C(=O)O)[C@@H](O)[C@H](O)[C@H]6O[C@@H]6O[C@H](C(=O)O)[C@@H](O)[C@H](O)[C@H]6O)C(C)(C)[C@@H]5CC[C@@]4(C)[C@]3(C)CC[C@]21C | – | – | 47 | IC50 (Influenza A virus [8]): 39.6 µM
